Source: ChEMBL document CHEMBL1275484, “Rifampin and rifaximin resistance in clinical isolates of Clostridium difficile” (Antimicrob Agents Chemother, 2008)
Values after ≈ are worked out from the molar mass of the structure shown.

What was measured:
Assay type in all cases: functional
Clostridioides difficile [1] = experiment: Antimicrobial activity against Clostridium difficile isolate 63 by Etest
Procedure, shortened: (§1)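 Rifampin MIC by Etest on brucella blood agar, run per the strip manufacturer's instructions, against clinical isolates typed by HindIII REA.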

Clostridioides difficile [2] = experiment: Antimicrobial activity against Clostridium difficile isolate 54 by agar dilution method
Procedure, shortened: (§2)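 CLSI reference agar dilution method for anaerobes, with endpoints read per guideline M11-A7. Rifaximin was dissolved in methanol, diluted in 0.1 M phosphate buffer (pH 7.4) with 0.45% SDS, and tested at 0.0009–256 μg/ml. Rifampin was dissolved in methanol, diluted in water, and tested at 0.00001–256 μg/ml. C. difficile ATCC […] served as control. Isolates were typed by HindIII REA.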

Clostridioides difficile [3] = experiment: Antimicrobial activity against Clostridium difficile isolate 6 by Etest
Procedure, shortened: (§3)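 Rifampin Etest strips were run on brucella blood agar following the manufacturer's instructions to give an MIC. Clinical isolates were typed by HindIII REA.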

Clostridioides difficile [4] = experiment: Antimicrobial activity against Clostridium difficile isolate 2 by Etest
Procedure, shortened: (§4)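 Rifampin MIC by Etest strip on brucella blood agar, run per the strip maker's instructions. Isolates were HindIII REA-typed clinical C. difficile.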

Clostridioides difficile [5] = experiment: Antimicrobial activity against rifaximin-resistant Clostridium difficile isolate 22 expressing RpoB H502N and R505K mutants by agar dilution method
Procedure, shortened: (§5)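 MICs were found by the CLSI reference agar dilution method for anaerobes, with endpoints read per M11-A7 and C. difficile […] as control. Rifaximin was dissolved in methanol, diluted in 0.1 M phosphate buffer pH 7.4 with 0.45% SDS, and tested at 0.0009–256 μg/ml. Rifampin was dissolved in methanol, diluted in water, and tested at 0.00001–256 μg/ml.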

Clostridioides difficile [6] = experiment: Antimicrobial activity against Clostridium difficile isolate 10 by agar dilution method
Procedure, shortened: (§6)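 MIC by CLSI reference agar dilution for anaerobes, with endpoints read per M11-A7 and C. difficile […] as control. Rifaximin was dissolved in methanol, diluted in 0.1 M phosphate buffer pH 7.4 plus 0.45% SDS, and tested at 0.0009–256 μg/ml. Rifampin was dissolved in methanol, diluted in water, and tested at 0.00001–256 μg/ml.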

Clostridioides difficile [7] = experiment: Antimicrobial activity against Clostridium difficile isolate 69 by Etest; procedure, shortened: as §1
Clostridioides difficile [8] = experiment: Antimicrobial activity against Clostridium difficile isolate 10 by Etest; procedure, shortened: as §4
Clostridioides difficile [9] = experiment: Antimicrobial activity against Clostridium difficile isolate 69 by agar dilution method
Procedure, shortened: (§7)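 CLSI reference agar dilution for anaerobes, with endpoints read per guideline M11-A7. Rifaximin was dissolved in methanol, diluted in 0.1 M phosphate buffer pH 7.4 with 0.45% SDS, and tested at 0.0009–256 μg/ml. Rifampin was dissolved in methanol, diluted in water, and tested at 0.00001–256 μg/ml. Control strain: C. difficile ATCC […]. Isolates were typed by HindIII REA.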

Clostridioides difficile [10] = experiment: Antimicrobial activity against Clostridium difficile isolate 57 by agar dilution method; procedure, shortened: as §2
Clostridioides difficile [11] = experiment: Antimicrobial activity against Clostridium difficile isolate 72 by agar dilution method; procedure, shortened: as §7
Clostridioides difficile [12] = experiment: Antimicrobial activity against Clostridium difficile isolate 47 by agar dilution method; procedure, shortened: as §2
Clostridioides difficile [13] = experiment: Antimicrobial activity against Clostridium difficile isolate 73 by Etest; procedure, shortened: as §1
Clostridioides difficile [14] = experiment: Antimicrobial activity against rifaximin-resistant Clostridium difficile isolate 17 expressing RpoB H502N and I548M mutants by agar dilution method; procedure, shortened: as §5
Clostridioides difficile [15] = experiment: Antimicrobial activity against Clostridium difficile isolate 37 by Etest; procedure, shortened: as §4
Clostridioides difficile [16] = experiment: Antimicrobial activity against Clostridium difficile isolate 16 by agar dilution method; procedure, shortened: as §6
Clostridioides difficile [17] = experiment: Antimicrobial activity against Clostridium difficile isolate 52 by Etest; procedure, shortened: as §3
Clostridioides difficile [18] = experiment: Antimicrobial activity against Clostridium difficile isolate 32 by Etest; procedure, shortened: as §4
Clostridioides difficile [19] = experiment: Antimicrobial activity against Clostridium difficile isolate 15 by Etest; procedure, shortened: as §4
Clostridioides difficile [20] = experiment: Antimicrobial activity against Clostridium difficile isolate 56 by agar dilution method; procedure, shortened: as §2
Clostridioides difficile [21] = experiment: Antimicrobial activity against Clostridium difficile isolate 19 by agar dilution method; procedure, shortened: as §6
Clostridioides difficile [22] = experiment: Antimicrobial activity against Clostridium difficile isolate 75 by Etest; procedure, shortened: as §1
Clostridioides difficile [23] = experiment: Antimicrobial activity against rifaximin-resistant Clostridium difficile isolate 17 expressing RpoB H502N and I548M mutants by Etest
Procedure, shortened: (§8)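 Rifampin Etest on clinical C. difficile isolates typed by HindIII REA, run per the strip manufacturer's instructions on brucella blood agar, with the MIC read from the strip.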

Clostridioides difficile [24] = experiment: Antimicrobial activity against Clostridium difficile isolate 27 by Etest; procedure, shortened: as §4
Clostridioides difficile [25] = experiment: Antimicrobial activity against rifaximin-resistant Clostridium difficile isolate 67 expressing RpoB H502N and R505K mutants by Etest; procedure, shortened: as §8
Clostridioides difficile [26] = experiment: Antimicrobial activity against Clostridium difficile isolate 57 by Etest; procedure, shortened: as §3
Clostridioides difficile [27] = experiment: Antimicrobial activity against Clostridium difficile isolate 8 by agar dilution method; procedure, shortened: as §7
Clostridioides difficile [28] = experiment: Antimicrobial activity against Clostridium difficile isolate 7 by Etest; procedure, shortened: as §1
Clostridioides difficile [29] = experiment: Antimicrobial activity against rifaximin-resistant Clostridium difficile isolate 65 expressing RpoB H502N and R505K mutants by agar dilution method; procedure, shortened: as §5
Clostridioides difficile [30] = experiment: Antimicrobial activity against Clostridium difficile isolate 38 by Etest; procedure, shortened: as §4
Clostridioides difficile [31] = experiment: Antimicrobial activity against Clostridium difficile isolate 23 by agar dilution method; procedure, shortened: as §6
Clostridioides difficile [32] = experiment: Antimicrobial activity against Clostridium difficile isolate 34 by Etest; procedure, shortened: as §4
Clostridioides difficile [33] = experiment: Antimicrobial activity against Clostridium difficile isolate 47 by Etest; procedure, shortened: as §3
Clostridioides difficile [34] = experiment: Antimicrobial activity against Clostridium difficile isolate 53 by Etest; procedure, shortened: as §3
Clostridioides difficile [35] = experiment: Antimicrobial activity against Clostridium difficile isolate 19 by Etest; procedure, shortened: as §4
Clostridioides difficile [36] = experiment: Antimicrobial activity against Clostridium difficile isolate 9 by agar dilution method; procedure, shortened: as §7
Clostridioides difficile [37] = experiment: Antimicrobial activity against Clostridium difficile isolate 49 by Etest; procedure, shortened: as §3
Clostridioides difficile [38] = experiment: Antimicrobial activity against Clostridium difficile isolate 8 by Etest; procedure, shortened: as §1
Clostridioides difficile [39] = experiment: Antimicrobial activity against Clostridium difficile isolate 49 by agar dilution method; procedure, shortened: as §2
Clostridioides difficile [40] = experiment: Antimicrobial activity against Clostridium difficile isolate 78 by Etest; procedure, shortened: as §1
Clostridioides difficile [41] = experiment: Antimicrobial activity against Clostridium difficile isolate 48 by agar dilution method; procedure, shortened: as §2
Clostridioides difficile [42] = experiment: Antimicrobial activity against Clostridium difficile isolate 80 by agar dilution method; procedure, shortened: as §7
Clostridioides difficile [43] = experiment: Antimicrobial activity against Clostridium difficile isolate 16 by Etest; procedure, shortened: as §4
Clostridioides difficile [44] = experiment: Antimicrobial activity against Clostridium difficile isolate 35 by agar dilution method; procedure, shortened: as §6
Clostridioides difficile [45] = experiment: Antimicrobial activity against rifaximin-resistant Clostridium difficile isolate 64 expressing RpoB H502R mutant by Etest; procedure, shortened: as §8
Clostridioides difficile [46] = experiment: Antimicrobial activity against Clostridium difficile isolate 78 by agar dilution method; procedure, shortened: as §7
Clostridioides difficile [47] = experiment: Antimicrobial activity against rifaximin-resistant Clostridium difficile isolate 68 expressing RpoB H502Y mutant by Etest; procedure, shortened: as §8
Clostridioides difficile [48] = experiment: Antimicrobial activity against rifaximin-resistant Clostridium difficile isolate 4 expressing RpoB S488T and R505K mutants by agar dilution method; procedure, shortened: as §5
Clostridioides difficile [49] = experiment: Antimicrobial activity against rifaximin-resistant Clostridium difficile isolate 24 expressing RpoB H502N and R505K mutants by Etest; procedure, shortened: as §8
Clostridioides difficile [50] = experiment: Antimicrobial activity against Clostridium difficile isolate 42 by agar dilution method; procedure, shortened: as §2

CO[C@H]1/C=C/O[C@@]2(C)Oc3c(C)c(O)c4c(O)c(c(/C=N/N5CCN(C)CC5)c(O)c4c3C2=O)NC(=O)/C(C)=C\C=C\[C@H](C)[C@H](O)[C@@H](C)[C@@H](O)[C@@H](C)[C@H](OC(C)=O)[C@@H]1C [RIFAMPIN]
MIC (Clostridioides difficile [1]): < 2 ng/mL | MIC (Clostridioides difficile [2]): 0.9 ng/mL (≈ 1.09 nM) | MIC (Clostridioides difficile [3]): < 2 ng/mL | MIC (Clostridioides difficile [4]): < 2 ng/mL | MIC (Clostridioides difficile [5]): > 256000 ng/mL | MIC (Clostridioides difficile [6]): 0.06 ng/mL (≈ 0.0729 nM) | MIC (Clostridioides difficile [7]): < 2 ng/mL | MIC (Clostridioides difficile [8]): 16 ng/mL (≈ 19.4 nM) | MIC (Clostridioides difficile [9]): 0.06 ng/mL (≈ 0.0729 nM) | MIC (Clostridioides difficile [10]): 0.9 ng/mL (≈ 1.09 nM) | MIC (Clostridioides difficile [11]): 0.06 ng/mL (≈ 0.0729 nM) | MIC (Clostridioides difficile [12]): 0.9 ng/mL (≈ 1.09 nM) | MIC (Clostridioides difficile [13]): < 2 ng/mL | MIC (Clostridioides difficile [14]): > 256000 ng/mL | MIC (Clostridioides difficile [15]): < 2 ng/mL | MIC (Clostridioides difficile [16]): 0.9 ng/mL (≈ 1.09 nM) | MIC (Clostridioides difficile [17]): < 2 ng/mL | MIC (Clostridioides difficile [18]): < 2 ng/mL | MIC (Clostridioides difficile [19]): < 2 ng/mL | MIC (Clostridioides difficile [20]): 0.9 ng/mL (≈ 1.09 nM) | MIC (Clostridioides difficile [21]): 0.9 ng/mL (≈ 1.09 nM) | MIC (Clostridioides difficile [22]): < 2 ng/mL | MIC (Clostridioides difficile [23]): > 32000 ng/mL | MIC (Clostridioides difficile [24]): < 2 ng/mL | MIC (Clostridioides difficile [25]): > 32000 ng/mL | MIC (Clostridioides difficile [26]): < 2 ng/mL | MIC (Clostridioides difficile [27]): 0.06 ng/mL (≈ 0.0729 nM) | MIC (Clostridioides difficile [28]): < 2 ng/mL | MIC (Clostridioides difficile [29]): > 256000 ng/mL | MIC (Clostridioides difficile [30]): < 2 ng/mL | MIC (Clostridioides difficile [31]): 0.9 ng/mL (≈ 1.09 nM) | MIC (Clostridioides difficile [32]): 4 ng/mL (≈ 4.86 nM) | MIC (Clostridioides difficile [33]): < 2 ng/mL | MIC (Clostridioides difficile [34]): < 2 ng/mL | MIC (Clostridioides difficile [35]): < 2 ng/mL | MIC (Clostridioides difficile [36]): 0.06 ng/mL (≈ 0.0729 nM) | MIC (Clostridioides difficile [37]): < 2 ng/mL | MIC (Clostridioides difficile [38]): < 2 ng/mL | MIC (Clostridioides difficile [39]): 0.9 ng/mL (≈ 1.09 nM) | MIC (Clostridioides difficile [40]): < 2 ng/mL | MIC (Clostridioides difficile [41]): 0.9 ng/mL (≈ 1.09 nM) | MIC (Clostridioides difficile [42]): 0.06 ng/mL (≈ 0.0729 nM) | MIC (Clostridioides difficile [43]): < 2 ng/mL | MIC (Clostridioides difficile [44]): 0.9 ng/mL (≈ 1.09 nM) | MIC (Clostridioides difficile [45]): > 32000 ng/mL | MIC (Clostridioides difficile [46]): 0.06 ng/mL (≈ 0.0729 nM) | MIC (Clostridioides difficile [47]): > 32000 ng/mL | MIC (Clostridioides difficile [48]): > 256000 ng/mL | MIC (Clostridioides difficile [49]): > 32000 ng/mL | MIC (Clostridioides difficile [50]): 0.9 ng/mL (≈ 1.09 nM)
